# Reference: article PMC5114172 (Journal of applied toxicology : JAT, 2016)
# How the values were obtained:
# monocyte-depleted PBMCs = test: Cell viability, trypan blue exclusion; format: cell-based, human; conditions: for Percent Viable Cells / decrease in viability: MD-PBMCs
# PBMCs = test: IL-1β secretion assay; format: cell-based, human
# In short: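 NK cells, MD-PBMCs, PBMCs or granulocytes (1.5 million/mL) or PBMC+granulocytes (0.75 million/mL each), per donor, exposed 24 h, 48 h or 6 days to 0.05–5 μM test compound diluted from DMSO stock, with DMSO controls. Supernatants kept at −70 °C. IL-1β by sandwich ELISA: HRP detection antibody, acid-stopped substrate, A450 against standards. Detection limit 3 pg/mL; triplicates; ANOVA then t test versus control, p<0.05.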
compound,measurement,setting,value
"CCC[CH2][Sn][CH2]CCC [DBT, Dibutyltin]",average decrease in viability,"monocyte-depleted PBMCs; MD-PBMC, 24 h, 5 μM DBT",15%
same,Percent Viable Cells,"monocyte-depleted PBMCs; 24 h, 0.05 μM DBT",98±2%
same,Percent Viable Cells,"monocyte-depleted PBMCs; 24 h, 0.1 μM DBT",98±1%
same,Percent Viable Cells,"monocyte-depleted PBMCs; 24 h, 0.25 μM DBT",97±1%
same,Percent Viable Cells,"monocyte-depleted PBMCs; 24 h, 0.5 μM DBT",91±8%
same,Percent Viable Cells,"monocyte-depleted PBMCs; 24 h, 1 μM DBT",92±4%
same,Percent Viable Cells,"monocyte-depleted PBMCs; 24 h, 2.5 μM DBT",74±15 %
same,Percent Viable Cells,"monocyte-depleted PBMCs; 24 h, 5 μM DBT",80±9 %
same,decrease in viability,"monocyte-depleted PBMCs; 24 h, 2.5 and 5 μM DBT",15%
same,Percent Viable Cells,"monocyte-depleted PBMCs; 48 h, 0.05 μM DBT",96±2%
same,Percent Viable Cells,"monocyte-depleted PBMCs; 48 h, 0.1 μM DBT",97±1 %
same,Percent Viable Cells,"monocyte-depleted PBMCs; 48 h, 0.25 μM DBT",96±2%
same,Percent Viable Cells,"monocyte-depleted PBMCs; 48 h, 0.5 μM DBT",94±3%
same,Percent Viable Cells,"monocyte-depleted PBMCs; 48 h, 1 μM DBT",80±11 %
same,Percent Viable Cells,"monocyte-depleted PBMCs; 48 h, 2.5 μM DBT",56±20 %
same,decrease in viability,"monocyte-depleted PBMCs; 48 h, 2.5 μM DBT",38%
same,Percent Viable Cells,"monocyte-depleted PBMCs; 48 h, 5 μM DBT",55±10 %
same,decrease in viability,"monocyte-depleted PBMCs; 48 h, 5 μM DBT",35%
same,Percent Viable Cells,"monocyte-depleted PBMCs; 6 day, 0.05 μM DBT",89±8%
same,Percent Viable Cells,"monocyte-depleted PBMCs; 6 day, 0.1 μM DBT",86±7%
same,Percent Viable Cells,"monocyte-depleted PBMCs; 6 day, 0.25 μM DBT",81±13%
same,Percent Viable Cells,"monocyte-depleted PBMCs; 6 day, 0.5 μM DBT",67±13 %
same,Percent Viable Cells,"monocyte-depleted PBMCs; 6 day, 1 μM DBT",52±11 %
same,Percent Viable Cells,"monocyte-depleted PBMCs; 6 day, 2.5 μM DBT",47±9 %
same,Percent Viable Cells,"monocyte-depleted PBMCs; 6 day, 5 μM DBT",52±8 %
same,average of the maximum fold increase in IL-β secretion,"PBMCs; 24 h, across donors",3.2 fold
same,Interleukin 1 beta secreted,"PBMCs; donor F148, 24 h, 0.05 μM DBT",120.533 ± 8.211 ng/mL
same,Interleukin 1 beta secreted,"PBMCs; donor F148, 24 h, 0.1 μM DBT",107.467 ± 4.636 ng/mL
same,Interleukin 1 beta secreted,"PBMCs; donor F148, 24 h, 0.25 μM DBT",137.333 ± 3.926 ng/mL
same,Interleukin 1 beta secreted,"PBMCs; donor F148, 24 h, 0.5 μM DBT",32.4 ± 1.833 ng/mL
same,Interleukin 1 beta secreted,"PBMCs; donor F148, 24 h, 1 μM DBT",11.6 ± 11.085 ng/mL
same,Interleukin 1 beta secreted,"PBMCs; donor F148, 24 h, 2.5 μM DBT",12.133 ± 0.462 ng/mL
same,Interleukin 1 beta secreted,"PBMCs; donor F148, 24 h, 5 μM DBT",11.867 ± 0.924 ng/mL
same,Interleukin 1 beta secreted,"PBMCs; donor F148, 48 h, 0.05 μM DBT",15851 ± 836 ng/mL
same,Interleukin 1 beta secreted,"PBMCs; donor F148, 48 h, 0.1 μM DBT",17620 ± 257 ng/mL
same,Interleukin 1 beta secreted,"PBMCs; donor F148, 48 h, 0.25 μM DBT",18728 ± 597 ng/mL
same,Interleukin 1 beta secreted,"PBMCs; donor F148, 48 h, 0.5 μM DBT",5493 ± 409 ng/mL
same,Interleukin 1 beta secreted,"PBMCs; donor F148, 48 h, 1 μM DBT",2224 ± 329 ng/mL
same,Interleukin 1 beta secreted,"PBMCs; donor F148, 48 h, 5 μM DBT",483 ± 358 ng/mL
same,Interleukin 1 beta secreted,"PBMCs; donor F148, 6 day, 0.1 μM DBT",25 ± 0 ng/mL
same,Interleukin 1 beta secreted,"PBMCs; donor F148, 6 day, 0.25 μM DBT",25 ± 1 ng/mL
same,Interleukin 1 beta secreted,"PBMCs; donor F148, 6 day, 0.5 μM DBT",6 ± 0 ng/mL
same,Interleukin 1 beta secreted,"PBMCs; donor F154, 24 h, 0.05 μM DBT",5.056 ± 0.273 ng/mL
same,Interleukin 1 beta secreted,"PBMCs; donor F154, 24 h, 0.1 μM DBT",4.568 ± 0.168 ng/mL
same,Interleukin 1 beta secreted,"PBMCs; donor F154, 24 h, 0.25 μM DBT",1.383 ± 0.123 ng/mL
same,Interleukin 1 beta secreted,"PBMCs; donor F154, 24 h, 0.5 μM DBT",0.765 ± 0.084 ng/mL
same,Interleukin 1 beta secreted,"PBMCs; donor F154, 24 h, 1 μM DBT",0.38 ± 0.013 ng/mL
same,Interleukin 1 beta secreted,"PBMCs; donor F154, 24 h, 2.5 μM DBT",0.111 ± 0.067 ng/mL
same,Interleukin 1 beta secreted,"PBMCs; donor F154, 48 h, 0.05 μM DBT",4249 ± 294 ng/mL
same,Interleukin 1 beta secreted,"PBMCs; donor F154, 48 h, 0.1 μM DBT",4193 ± 556 ng/mL
same,Interleukin 1 beta secreted,"PBMCs; donor F154, 48 h, 0.25 μM DBT",1687 ± 42 ng/mL
same,Interleukin 1 beta secreted,"PBMCs; donor F154, 48 h, 0.5 μM DBT",1036 ± 128 ng/mL
same,Interleukin 1 beta secreted,"PBMCs; donor F154, 48 h, 1 μM DBT",1325 ± 72 ng/mL
same,Interleukin 1 beta secreted,"PBMCs; donor F154, 48 h, 2.5 μM DBT",378 ± 61 ng/mL
same,Interleukin 1 beta secreted,"PBMCs; donor F154, 48 h, 5 μM DBT",193 ± 0 ng/mL
same,Interleukin 1 beta secreted,"PBMCs; donor F154, 6 day, 0.05 μM DBT",3507 ± 155 ng/mL
same,Interleukin 1 beta secreted,"PBMCs; donor F154, 6 day, 0.1 μM DBT",3300 ± 114 ng/mL
same,Interleukin 1 beta secreted,"PBMCs; donor F154, 6 day, 0.25 μM DBT",3816 ± 464 ng/mL
same,Interleukin 1 beta secreted,"PBMCs; donor F154, 6 day, 0.5 μM DBT",2056 ± 114 ng/mL
same,Interleukin 1 beta secreted,"PBMCs; donor F154, 6 day, 1 μM DBT",2531 ± 464 ng/mL
same,Interleukin 1 beta secreted,"PBMCs; donor F154, 6 day, 2.5 μM DBT",586 ± 179 ng/mL
same,Interleukin 1 beta secreted,"PBMCs; donor F154, 6 day, 5 μM DBT",118 ± 146 ng/mL
same,Interleukin 1 beta secreted,"PBMCs; donor F159, 24 h, 0.05 μM DBT",2.812 ± 0.15 ng/mL
same,fold increase in IL-1β secretion,"PBMCs; donor F159, 24 h, 0.05 μM DBT",1.7 fold
same,Interleukin 1 beta secreted,"PBMCs; donor F159, 24 h, 0.1 μM DBT",6.376 ± 0.233 ng/mL
same,fold increase in IL-1β secretion,"PBMCs; donor F159, 24 h, 0.1 μM DBT",3.8 fold
same,Interleukin 1 beta secreted,"PBMCs; donor F159, 24 h, 0.25 μM DBT",5.803 ± 0.15 ng/mL
same,fold increase in IL-1β secretion,"PBMCs; donor F159, 24 h, 0.25 μM DBT",3.4 fold
same,Interleukin 1 beta secreted,"PBMCs; donor F159, 24 h, 0.5 μM DBT",1.667 ± 0.112 ng/mL
same,Interleukin 1 beta secreted,"PBMCs; donor F159, 24 h, 1 μM DBT",0.812 ± 0.065 ng/mL
same,Interleukin 1 beta secreted,"PBMCs; donor F159, 48 h, 0.05 μM DBT",1034 ± 299 ng/mL
same,Interleukin 1 beta secreted,"PBMCs; donor F159, 48 h, 0.1 μM DBT",1211 ± 71 ng/mL
same,Interleukin 1 beta secreted,"PBMCs; donor F159, 48 h, 0.25 μM DBT",1243 ± 192 ng/mL
same,Interleukin 1 beta secreted,"PBMCs; donor F159, 48 h, 0.5 μM DBT",1099 ± 93 ng/mL
same,Interleukin 1 beta secreted,"PBMCs; donor F159, 48 h, 1 μM DBT",1246 ± 9 ng/mL
same,Interleukin 1 beta secreted,"PBMCs; donor F159, 48 h, 2.5 μM DBT",532 ± 101 ng/mL
same,Interleukin 1 beta secreted,"PBMCs; donor F159, 48 h, 5 μM DBT",565 ± 15 ng/mL
same,Interleukin 1 beta secreted,"PBMCs; donor F159, 6 day, 0.05 μM DBT",210 ± 62 ng/mL
same,Interleukin 1 beta secreted,"PBMCs; donor F159, 6 day, 0.1 μM DBT",236 ± 10 ng/mL
same,Interleukin 1 beta secreted,"PBMCs; donor F159, 6 day, 0.25 μM DBT",507 ± 21 ng/mL
same,Interleukin 1 beta secreted,"PBMCs; donor F159, 6 day, 0.5 μM DBT",229 ± 7 ng/mL
same,Interleukin 1 beta secreted,"PBMCs; donor F159, 6 day, 1 μM DBT",256 ± 12 ng/mL
same,Interleukin 1 beta secreted,"PBMCs; donor F159, 6 day, 2.5 μM DBT",52 ± 1 ng/mL
same,Interleukin 1 beta secreted,"PBMCs; donor F159, 6 day, 5 μM DBT",51 ± 9 ng/mL
same,Interleukin 1 beta secreted,"PBMCs; donor F173, 24 h, 0.05 μM DBT",7.072 ± 0.935 ng/mL
same,Interleukin 1 beta secreted,"PBMCs; donor F173, 24 h, 0.1 μM DBT",8.1 ± 0.822 ng/mL
same,Interleukin 1 beta secreted,"PBMCs; donor F173, 24 h, 0.25 μM DBT",4.443 ± 0.405 ng/mL
same,Interleukin 1 beta secreted,"PBMCs; donor F173, 24 h, 0.5 μM DBT",20.063 ± 1.077 ng/mL
same,Interleukin 1 beta secreted,"PBMCs; donor F173, 24 h, 1 μM DBT",9.989 ± 0.155 ng/mL
same,Interleukin 1 beta secreted,"PBMCs; donor F173, 24 h, 2.5 μM DBT",3.813 ± 0.058 ng/mL
same,Interleukin 1 beta secreted,"PBMCs; donor F173, 24 h, 5 μM DBT",2.517 ± 0.073 ng/mL
same,Interleukin 1 beta secreted,"PBMCs; donor F173, 48 h, 0.05 μM DBT",614 ± 63 ng/mL
same,Interleukin 1 beta secreted,"PBMCs; donor F173, 48 h, 0.1 μM DBT",500 ± 41 ng/mL
same,Interleukin 1 beta secreted,"PBMCs; donor F173, 48 h, 0.25 μM DBT",425 ± 20 ng/mL
same,Interleukin 1 beta secreted,"PBMCs; donor F173, 48 h, 0.5 μM DBT",745 ± 36 ng/mL
same,Interleukin 1 beta secreted,"PBMCs; donor F173, 48 h, 1 μM DBT",2064 ± 194 ng/mL
same,Interleukin 1 beta secreted,"PBMCs; donor F173, 48 h, 2.5 μM DBT",591 ± 32 ng/mL
same,Interleukin 1 beta secreted,"PBMCs; donor F173, 48 h, 5 μM DBT",478 ± 32 ng/mL
same,Interleukin 1 beta secreted,"PBMCs; donor F173, 6 day, 0.05 μM DBT",465 ± 151 ng/mL
same,Interleukin 1 beta secreted,"PBMCs; donor F173, 6 day, 0.1 μM DBT",398 ± 28 ng/mL
same,Interleukin 1 beta secreted,"PBMCs; donor F173, 6 day, 0.25 μM DBT",453 ± 16 ng/mL
same,Interleukin 1 beta secreted,"PBMCs; donor F173, 6 day, 0.5 μM DBT",932 ± 8 ng/mL
same,Interleukin 1 beta secreted,"PBMCs; donor F173, 6 day, 1 μM DBT",690 ± 15 ng/mL
same,Interleukin 1 beta secreted,"PBMCs; donor F173, 6 day, 2.5 μM DBT",181 ± 8 ng/mL
same,Interleukin 1 beta secreted,"PBMCs; donor F173, 6 day, 5 μM DBT",145 ± 2 ng/mL
